Measurements from ChEMBL document CHEMBL3044673, “Design, synthesis and insecticidal activity of novel phenylpyrazoles containing a 2,2,2-trichloro-1-alkoxyethyl moiety” (2010).

How the values were obtained:
Type in all cases: functional
[1] = system: Aphis craccivora; assay: Insecticidal activity against Aphis craccivora (cowpea aphid) infested tender soybean shoots exposed to 50 mg/kg test compound solution assessed as insect mortality measured 24 hr post compound treatment
Outline: (§1)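 Soybean tender shoots carrying 60 aphids were dipped in test solutions. Solutions were made from a 200 mg L^-1 stock in dimethylformamide, diluted with water containing TW-20. Insects were laboratory-reared, tests were held at 25±1 °C, and mortality was scored.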

[2] = system: Culex pipiens pallens; assay: Insecticidal activity against Culex pipiens pallens (mosquito) assessed as insect mortality at 100 ug/kg measured 1 day post compound treatment; conditions: Culex pipiens, 24 h
Outline: (§2)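 Fourth-instar Culex pipiens pallens larvae, 20 per test, were laboratory-reared and placed in 100 mL of test solution made by adding 1 mL of compound dilution to 99 mL of water. Tests were held at 25±1 °C, percentage mortality was scored 1 day after treatment, and each test was run three times.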

[3] = system: Aphis craccivora; assay: Insecticidal activity against Aphis craccivora (cowpea aphid) infested tender soybean shoots exposed to 200 mg/kg test compound solution assessed as insect mortality measured 24 hr post compound treatment; outline: as §1
[4] = system: Aphis craccivora; assay: Insecticidal activity against Aphis craccivora (cowpea aphid) infested tender soybean shoots exposed to 25 mg/kg test compound solution assessed as insect mortality measured 24 hr post compound treatment; outline: as §1
[5] = system: Aphis craccivora; assay: Insecticidal activity against Aphis craccivora (cowpea aphid) infested tender soybean shoots exposed to 100 mg/kg test compound solution assessed as insect mortality measured 24 hr post compound treatment; outline: as §1
[6] = system: Mythimna separata; assay: Insecticidal activity against Mythimna separata (Oriental armyworm) grown on compound pre-treated corn leaves assessed as insect mortality at 200 mg/kg measured 3 days post compound treatment by leaf-dip method
[7] = system: Plutella xylostella; assay: Insecticidal activity against Plutella xylostella (diamondback moth) grown on compound pre-treated fresh cabbage leaves assessed as insect mortality at 25 mg/kg measured 3 days post compound treatment by leaf-dip method; conditions: Plutella xylostella
Outline: (§3)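 Leaf-dip stomach-toxicity assay on laboratory-reared diamondback moth. Test solutions came from a 200 mg L^-1 stock in dimethylformamide, diluted with water containing TW-20. Control leaves were treated with water and dimethylformamide. Tests were held at 25±1 °C, percentage mortality was scored 3 days after treatment, and each treatment was run three times.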

[8] = system: Culex pipiens pallens; assay: Insecticidal activity against Culex pipiens pallens (mosquito) assessed as insect mortality at 25 ug/kg measured 1 day post compound treatment; conditions: 24 h; outline: as §2
[9] = system: Plutella xylostella; assay: Insecticidal activity against Plutella xylostella (diamondback moth) grown on compound pre-treated fresh cabbage leaves assessed as insect mortality at 200 mg/kg measured 3 days post compound treatment by leaf-dip method; outline: as §3
[10] = system: Plutella xylostella; assay: Insecticidal activity against Plutella xylostella (diamondback moth) grown on compound pre-treated fresh cabbage leaves assessed as insect mortality at 50 mg/kg measured 3 days post compound treatment by leaf-dip method; outline: as §3
[11] = system: Aphis craccivora; assay: Insecticidal activity against Aphis craccivora (cowpea aphid) infested tender soybean shoots exposed to 5 mg/kg test compound solution assessed as insect mortality measured 24 hr post compound treatment; conditions: Aphis craccivora, 24 h; outline: as §1
[12] = system: Culex pipiens pallens; assay: Insecticidal activity against Culex pipiens pallens (mosquito) assessed as insect mortality at 50 ug/kg measured 1 day post compound treatment; conditions: 24 h; outline: as §2
[13] = system: Aphis craccivora; assay: Insecticidal activity against Aphis craccivora (cowpea aphid) infested tender soybean shoots exposed to test compound solution assessed as insect mortality measured 24 hr post compound treatment; outline: as §1
[14] = system: Plutella xylostella; assay: Insecticidal activity against Plutella xylostella (diamondback moth) grown on compound pre-treated fresh cabbage leaves assessed as insect mortality at 100 mg/kg measured 3 days post compound treatment by leaf-dip method; outline: as §3
[15] = system: Plutella xylostella; assay: Insecticidal activity against Plutella xylostella (diamondback moth) grown on compound pre-treated fresh cabbage leaves assessed as insect mortality at 10 mg/kg measured 3 days post compound treatment by leaf-dip method; conditions: Plutella xylostella; outline: as §3
[16] = system: Aphis craccivora; assay: Insecticidal activity against Aphis craccivora (cowpea aphid) infested tender soybean shoots exposed to 10 mg/kg test compound solution assessed as insect mortality measured 24 hr post compound treatment; conditions: Aphis craccivora, 24 h; outline: as §1
[17] = system: Plutella xylostella; assay: Insecticidal activity against Plutella xylostella (diamondback moth) grown on compound pre-treated fresh cabbage leaves assessed as insect mortality at 5 mg/kg measured 3 days post compound treatment by leaf-dip method; conditions: Plutella xylostella; outline: as §3
[18] = system: Plutella xylostella; assay: Insecticidal activity against Plutella xylostella (diamondback moth) grown on compound pre-treated fresh cabbage leaves assessed as insect mortality at 2.5 mg/kg measured 3 days post compound treatment by leaf-dip method; outline: as §3
[19] = system: Aphis craccivora; assay: Insecticidal activity against Aphis craccivora (cowpea aphid) infested tender soybean shoots exposed to 2.5 mg/kg test compound solution assessed as insect mortality measured 24 hr post compound treatment; conditions: Aphis craccivora, 24 h; outline: as §1
[20] = system: Aphis craccivora; assay: Ratio of LC50 of ethiprole to LC50 of test compound against Aphis craccivora (cowpea aphid) infested tender soybean shoots exposed to test compound solution assessed as insect mortality measured 24 hr post compound treatment
[21] = system: Culex pipiens pallens; assay: Insecticidal activity against Culex pipiens pallens (mosquito) assessed as insect mortality at 5 ug/kg measured 1 day post compound treatment; conditions: 24 h; outline: as §2
[22] = system: Culex pipiens pallens; assay: Insecticidal activity against Culex pipiens pallens (mosquito) assessed as insect mortality at 10 ug/kg measured 1 day post compound treatment; conditions: 24 h; outline: as §2

CC[S+]([O-])c1c(C#N)nn(-c2c(Cl)cc(C(F)(F)F)cc2Cl)c1N (configuration not stated) [ETHIPROLE]
mortality at 50 mg/kg [1]: 100% | mortality at 0.1 mg/kg [2]: 100% | mortality at 200 mg/kg [3]: 100% | mortality at 25 mg/kg [4]: 100% | mortality at 100 mg/kg [5]: 100% | mortality at 200 mg/kg [6]: 0% | mortality at 25 mg/kg [7]: 69% | mortality at 0.025 mg/kg [8]: 50% | mortality at 200 mg/kg [9]: 100% | mortality at 50 mg/kg [10]: 100% | mortality at 5 mg/kg [11]: 0% | mortality at 0.05 mg/kg [12]: 100% | LC50 [13]: 11.7263 mg/kg | mortality at 100 mg/kg [14]: 100% | mortality at 10 mg/kg [15]: 23% | mortality at 10 mg/kg [16]: 31% | mortality at 5 mg/kg [17]: 0%

CCCOC(Nc1c([S+](C)[O-])c(C#N)nn1-c1c(Cl)cc(C(F)(F)F)cc1Cl)C(Cl)(Cl)Cl (configuration not stated)
mortality at 50 mg/kg [1]: 100% | mortality at 0.1 mg/kg [2]: 100% | mortality at 200 mg/kg [3]: 100% | mortality at 25 mg/kg [4]: 100% | mortality at 100 mg/kg [5]: 100% | mortality at 200 mg/kg [6]: 40% | mortality at 25 mg/kg [7]: 100% | mortality at 2.5 mg/kg [18]: 0% | mortality at 0.025 mg/kg [8]: 50% | mortality at 200 mg/kg [9]: 100% | mortality at 50 mg/kg [10]: 100% | mortality at 5 mg/kg [11]: 91% | mortality at 0.05 mg/kg [12]: 100% | mortality at 2.5 mg/kg [19]: 0% | LC50 [13]: 2.7616 mg/kg | RatioLC50 [20]: 4.3 | mortality at 100 mg/kg [14]: 100% | mortality at 10 mg/kg [15]: 71% | mortality at 10 mg/kg [16]: 100% | mortality at 5 mg/kg [17]: 30%

CCSc1c(C#N)nn(-c2c(Cl)cc(C(F)(F)F)cc2Cl)c1NC(OCCF)C(Cl)(Cl)Cl (configuration not stated)
mortality at 50 mg/kg [1]: 100% | mortality at 0.1 mg/kg [2]: 100% | mortality at 200 mg/kg [3]: 100% | mortality at 0.005 mg/kg [21]: 0% | mortality at 25 mg/kg [4]: 29% | mortality at 100 mg/kg [5]: 100% | mortality at 200 mg/kg [6]: 20% | mortality at 25 mg/kg [7]: 100% | mortality at 0.025 mg/kg [8]: 100% | mortality at 200 mg/kg [9]: 100% | mortality at 50 mg/kg [10]: 100% | mortality at 5 mg/kg [11]: 0% | mortality at 0.05 mg/kg [12]: 100% | mortality at 100 mg/kg [14]: 100% | mortality at 0.01 mg/kg [22]: 100% | mortality at 10 mg/kg [15]: 29% | mortality at 10 mg/kg [16]: 11% | mortality at 5 mg/kg [17]: 0%

CCCOC(Nc1c([S+]([O-])CC)c(C#N)nn1-c1c(Cl)cc(C(F)(F)F)cc1Cl)C(Cl)(Cl)Cl (configuration not stated)
mortality at 50 mg/kg [1]: 100% | mortality at 0.1 mg/kg [2]: 100% | mortality at 200 mg/kg [3]: 100% | mortality at 25 mg/kg [4]: 100% | mortality at 100 mg/kg [5]: 100% | mortality at 25 mg/kg [7]: 87% | mortality at 2.5 mg/kg [18]: 0% | mortality at 0.025 mg/kg [8]: 0% | mortality at 200 mg/kg [9]: 100% | mortality at 50 mg/kg [10]: 100% | mortality at 5 mg/kg [11]: 100% | mortality at 0.05 mg/kg [12]: 100% | mortality at 2.5 mg/kg [19]: 89% | LC50 [13]: 1.4873 mg/kg | RatioLC50 [20]: 7.9 | mortality at 100 mg/kg [14]: 100% | mortality at 10 mg/kg [15]: 44% | mortality at 10 mg/kg [16]: 100% | mortality at 5 mg/kg [17]: 27%

COC(Nc1c([S+](C)[O-])c(C#N)nn1-c1c(Cl)cc(C(F)(F)F)cc1Cl)C(Cl)(Cl)Cl (configuration not stated)
mortality at 50 mg/kg [1]: 100% | mortality at 0.1 mg/kg [2]: 100% | mortality at 200 mg/kg [3]: 100% | mortality at 25 mg/kg [4]: 100% | mortality at 100 mg/kg [5]: 100% | mortality at 25 mg/kg [7]: 100% | mortality at 2.5 mg/kg [18]: 34% | mortality at 200 mg/kg [9]: 100% | mortality at 50 mg/kg [10]: 100% | mortality at 5 mg/kg [11]: 88% | mortality at 0.05 mg/kg [12]: 50% | mortality at 2.5 mg/kg [19]: 0% | LC50 [13]: 2.8848 mg/kg | RatioLC50 [20]: 4.2 | mortality at 100 mg/kg [14]: 100% | mortality at 10 mg/kg [15]: 91% | mortality at 10 mg/kg [16]: 100% | mortality at 5 mg/kg [17]: 88%
